Test [1] addresses T1, Neuronal acetylcholine receptor; alpha4/beta2 (Homo sapiens) (UniProt P17787+P43681). As to the kind of experiment: Activity at human nAChR alpha4beta2 expressing Xenopus oocytes assessed as stimulation of nicotine-induced current at 10 uM by two-electrode voltage-clamp method. The following applies: Oocyte. The test is classed as cell-based. The essentials:
(§1)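 Oocytes injected with 0.005–50 ng mRNA per subunit (α4β2 and α3β4 at 1:1; α1β1γδ at 1:1:1:1; α7 and 5-HT3A single). Two-electrode voltage clamp at −70 mV, 3–14 days post-injection. Ca²⁺-free Ringer's with BaCl₂ replacing Ca²⁺ (pH 7.4) to limit Ca²⁺-activated Cl⁻ currents. Rapid linear-array application. Current expressed as I/I_max; concentration–effect data fit to a four-parameter logistic. For α7, agonist was fixed at EC₅.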
Background: Two-electrode voltage clamp is typically applied to oocytes expressing channels or transporters.

Test [2] addresses GABA-A receptor; alpha-2/beta-3/gamma-2 (Homo sapiens) (UniProt P18507+P28472+P47869). Description: Activation of human GABAA alpha-2-beta-3-gamma-2L receptor expressed in Xenopus oocytes assessed as modulation of GABA-induced current by measuring ratio of I/Imax current by two-electrode voltage-clamp method. The following applies: Oocyte.
Test [3] has as its target T2, Neuronal acetylcholine receptor subunit alpha-7 (Homo sapiens, UniProt P36544). Description: Activation of human alpha-7 nAChR expressed in Xenopus oocytes assessed as modulation of nicotine-induced current by two-electrode voltage-clamp method. The test is classed as cell-based, Oocyte. An outline of the steps:
as §1

For test [4], the target named is T3, GABA-A receptor; alpha-2/beta-3/gamma-2 (Homo sapiens, UniProt P18507+P28472+P47869).
T3 sequence (P18507 whole entry): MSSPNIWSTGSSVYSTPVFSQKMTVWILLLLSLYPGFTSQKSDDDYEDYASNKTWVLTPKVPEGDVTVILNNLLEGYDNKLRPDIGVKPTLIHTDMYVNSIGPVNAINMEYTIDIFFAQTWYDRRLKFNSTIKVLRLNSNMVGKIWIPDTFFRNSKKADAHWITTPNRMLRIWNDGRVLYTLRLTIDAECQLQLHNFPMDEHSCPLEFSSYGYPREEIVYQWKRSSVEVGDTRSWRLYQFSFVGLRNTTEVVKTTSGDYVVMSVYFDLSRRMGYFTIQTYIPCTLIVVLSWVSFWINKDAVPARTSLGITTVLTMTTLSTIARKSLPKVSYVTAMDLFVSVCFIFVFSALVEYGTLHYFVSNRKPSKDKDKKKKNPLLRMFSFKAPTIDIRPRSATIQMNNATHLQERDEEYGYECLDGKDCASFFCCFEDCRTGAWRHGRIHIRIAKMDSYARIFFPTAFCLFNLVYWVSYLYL
T3 sequence (P28472 whole entry): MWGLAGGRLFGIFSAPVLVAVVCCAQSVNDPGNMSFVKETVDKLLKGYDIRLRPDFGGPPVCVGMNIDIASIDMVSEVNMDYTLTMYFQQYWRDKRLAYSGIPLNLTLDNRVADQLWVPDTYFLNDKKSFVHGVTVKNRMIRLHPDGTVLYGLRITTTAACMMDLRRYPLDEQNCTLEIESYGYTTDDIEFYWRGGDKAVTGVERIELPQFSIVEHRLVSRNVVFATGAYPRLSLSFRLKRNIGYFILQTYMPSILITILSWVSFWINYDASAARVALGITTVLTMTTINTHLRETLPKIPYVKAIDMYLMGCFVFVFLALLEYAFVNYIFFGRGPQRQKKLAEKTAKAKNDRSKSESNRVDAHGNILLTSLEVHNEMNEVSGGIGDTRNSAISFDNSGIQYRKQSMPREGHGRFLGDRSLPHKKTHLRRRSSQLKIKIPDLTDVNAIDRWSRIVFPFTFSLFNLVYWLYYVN
T3 sequence (P47869 whole entry): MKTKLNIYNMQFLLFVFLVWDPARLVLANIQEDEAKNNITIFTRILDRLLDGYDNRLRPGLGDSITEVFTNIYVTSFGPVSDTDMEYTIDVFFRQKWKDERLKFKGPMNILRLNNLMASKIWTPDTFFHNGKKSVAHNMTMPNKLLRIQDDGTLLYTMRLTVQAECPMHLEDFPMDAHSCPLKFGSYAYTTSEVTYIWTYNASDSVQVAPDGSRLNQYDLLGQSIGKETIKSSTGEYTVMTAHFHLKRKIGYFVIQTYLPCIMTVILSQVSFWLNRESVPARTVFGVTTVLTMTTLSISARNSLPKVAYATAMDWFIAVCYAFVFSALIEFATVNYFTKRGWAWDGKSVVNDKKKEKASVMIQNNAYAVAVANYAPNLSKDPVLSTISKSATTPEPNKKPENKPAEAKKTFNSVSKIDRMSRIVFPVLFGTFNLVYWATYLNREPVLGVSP
As to the kind of experiment: Activation of human GABAA alpha-2-beta-3-gamma-2L receptor expressed in Xenopus oocytes assessed as modulation of GABA-induced current by two-electrode voltage-clamp method.

Test [5] deals with T2, Neuronal acetylcholine receptor subunit alpha-7. Description: Activation of human alpha-7 nAChR expressed in Xenopus oocytes assessed as modulation of nicotine-induced current by measuring ratio of I/Imax current by two-electrode voltage-clamp method. The test is classed as cell-based. The following applies: Oocyte. An outline of the steps:
as §1

For test [6], the target named is T1, Neuronal acetylcholine receptor; alpha4/beta2 (Homo sapiens). Description: Activation of human nAChR alpha-4-beta-2 expressed in Xenopus oocytes assessed as modulation of nicotine-induced current by measuring ratio of I/Imax current by two-electrode voltage-clamp method. As to conditions: Oocyte. The test is classed as cell-based. An outline of the steps: as §1

The target of test [7] is T4, 5-hydroxytryptamine receptor 3A (Homo sapiens) (UniProt P46098).
T4 sequence (whole entry): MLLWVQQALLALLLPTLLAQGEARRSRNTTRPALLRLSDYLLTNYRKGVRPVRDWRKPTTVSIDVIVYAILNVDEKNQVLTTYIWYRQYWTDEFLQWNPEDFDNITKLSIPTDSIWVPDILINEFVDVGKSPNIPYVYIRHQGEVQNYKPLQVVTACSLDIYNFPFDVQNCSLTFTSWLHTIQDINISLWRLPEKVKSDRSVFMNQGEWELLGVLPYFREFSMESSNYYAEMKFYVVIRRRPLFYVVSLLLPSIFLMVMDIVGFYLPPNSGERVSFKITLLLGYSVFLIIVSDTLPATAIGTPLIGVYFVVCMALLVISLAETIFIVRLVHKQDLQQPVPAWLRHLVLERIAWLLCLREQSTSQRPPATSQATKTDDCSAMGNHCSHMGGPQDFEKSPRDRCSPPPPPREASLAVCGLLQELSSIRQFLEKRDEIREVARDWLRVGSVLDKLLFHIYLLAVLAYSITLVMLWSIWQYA
As to the kind of experiment: Activity at human 5HT3A receptor expressed in Xenopus oocytes assessed as stimulation of […] current at 10 uM by two-electrode voltage-clamp method. The test is classed as cell-based. The following applies: Oocyte. An outline of the steps:
as §1

SMILES strings stand for the structures. Calls of active or inactive are those of the source. The calls are words filed in the database; no cut-off is given here.

T2 sequence (P36544 whole entry): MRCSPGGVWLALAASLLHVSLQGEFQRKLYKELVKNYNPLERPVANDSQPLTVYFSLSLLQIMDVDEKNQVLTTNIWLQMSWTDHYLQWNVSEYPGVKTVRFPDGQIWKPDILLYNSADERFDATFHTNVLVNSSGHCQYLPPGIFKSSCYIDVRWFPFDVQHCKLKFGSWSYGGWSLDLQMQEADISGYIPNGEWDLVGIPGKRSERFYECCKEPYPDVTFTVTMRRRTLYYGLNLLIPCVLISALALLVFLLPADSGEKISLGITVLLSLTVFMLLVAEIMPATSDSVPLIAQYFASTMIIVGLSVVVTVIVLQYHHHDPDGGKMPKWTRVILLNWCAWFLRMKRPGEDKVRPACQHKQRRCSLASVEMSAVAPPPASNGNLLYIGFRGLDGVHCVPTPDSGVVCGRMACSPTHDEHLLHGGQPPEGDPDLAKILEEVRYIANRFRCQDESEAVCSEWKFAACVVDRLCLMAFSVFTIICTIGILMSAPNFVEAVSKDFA

Take `CCOC(=O)/C(=C\Nc1ccc(OCC)cc1)C(=O)c1ccccc1Cl`: the outcome in test [1], in test [6] and in test [7] was inactive. The figures for the Ratio in test [2] and in test [5] were 0.93 and 0.86, respectively. The values for the concentration giving a half-maximal response (EC50) in test [3] and in test [4] were 1800 nM and 200 nM, respectively.

For orientation: EC50 means the concentration that produces a half-maximal response.

The values above are taken from ChEMBL document CHEMBL1142221, “Nootropic alpha7 nicotinic receptor allosteric modulator derived from GABAA receptor modulators” (Proc Natl Acad Sci U S A, 2007).
